Measurements as given in ChEMBL document CHEMBL1140046, “Novel and potent inhibitors of 5-lipoxygenase product synthesis based on the structure of pirinixic acid” (J Med Chem, 2008).
The source made the active and inactive calls. The rule behind the calls is not given here.

Tests used:
[1] = biological target: T1, Polyunsaturated fatty acid 5-lipoxygenase (Homo sapiens) (UniProt P09917); experiment: Inhibition of 5-lipoxygenase in human intact polymorphonuclear leukocytes assessed as suppression of A23187-induced product formation at 10 uM; parameters: scale not given: the % may be the effect or the level left
T1 sequence (whole entry): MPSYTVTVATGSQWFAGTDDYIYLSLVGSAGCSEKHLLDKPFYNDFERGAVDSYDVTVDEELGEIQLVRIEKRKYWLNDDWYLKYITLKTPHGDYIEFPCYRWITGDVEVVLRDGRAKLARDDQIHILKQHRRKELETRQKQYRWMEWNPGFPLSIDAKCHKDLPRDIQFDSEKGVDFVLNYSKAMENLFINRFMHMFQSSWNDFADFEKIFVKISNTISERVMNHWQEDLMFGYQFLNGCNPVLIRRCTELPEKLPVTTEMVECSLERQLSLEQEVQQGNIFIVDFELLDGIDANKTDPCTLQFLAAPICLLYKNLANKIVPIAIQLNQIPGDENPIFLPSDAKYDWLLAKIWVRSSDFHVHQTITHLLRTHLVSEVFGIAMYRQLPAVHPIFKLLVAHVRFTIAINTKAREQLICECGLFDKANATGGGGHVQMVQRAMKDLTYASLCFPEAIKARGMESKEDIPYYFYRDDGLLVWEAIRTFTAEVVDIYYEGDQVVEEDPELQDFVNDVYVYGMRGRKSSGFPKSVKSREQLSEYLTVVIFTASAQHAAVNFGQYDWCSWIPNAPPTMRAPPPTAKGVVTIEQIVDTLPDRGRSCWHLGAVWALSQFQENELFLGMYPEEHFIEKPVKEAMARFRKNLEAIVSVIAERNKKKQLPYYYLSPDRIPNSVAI
How it was run: (§1)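 Human PMNL were isolated from donor venous blood by dextran sedimentation, Nycoprep centrifugation and hypotonic lysis. 5 × 10^6 cells in 1 mL PBS pH 7.4 with 1 mg/mL glucose and 1 mM CaCl2 were preincubated 15 min at RT. Stimulation was with 2.5 µM A23187 plus 20 µM AA for 10 min at 37 °C. Methanol stop, PGB1 internal standard, HPLC of LTB4, its all-trans isomers and 5-H(P)ETE.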

[2] = biological target: T1, Polyunsaturated fatty acid 5-lipoxygenase (Homo sapiens); experiment: Inhibition of 5-lipoxygenase in human intact polymorphonuclear leukocytes assessed as suppression of A23187-induced product formation at 1 uM; parameters: scale not given: the % may be the effect or the level left; how it was run: as §1
[3] = biological target: T1, Polyunsaturated fatty acid 5-lipoxygenase (Homo sapiens); experiment: Inhibition of human recombinant 5-lipoxygenase expressed in Escherichia coli MV1190 assessed as suppression of CaCl2/arachidonic acid-induced product formation at 30 uM; parameters: scale not given: the % may be the effect or the level left
[4] = biological target: T1, Polyunsaturated fatty acid 5-lipoxygenase (Homo sapiens); experiment: Inhibition of human recombinant 5-lipoxygenase expressed in Escherichia coli MV1190 assessed as suppression of CaCl2/arachidonic acid-induced product formation at 1 uM; parameters: scale not given: the % may be the effect or the level left
[5] = biological target: T2, Polyunsaturated fatty acid 5-lipoxygenase (Homo sapiens, UniProt P09917); experiment: Inhibition of human recombinant 5-lipoxygenase expressed in Escherichia coli MV1190 assessed as suppression of CaCl2/arachidonic acid-induced product formation
T2 sequence (P09917 whole entry): T1 sequence (whole entry)

[6] = biological target: T2, Polyunsaturated fatty acid 5-lipoxygenase; experiment: Inhibition of 5-lipoxygenase in human intact polymorphonuclear leukocytes assessed as suppression of A23187-induced product formation
How it was run: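 Same PMNL assay: 15 min RT preincubation, then 2.5 µM A23187 plus 20 µM exogenous AA for 10 min at 37 °C. HPLC read-out as ng 5-LO products per 10^6 cells. IC50 approximated by linear interpolation around 50% activity from 4-5 concentrations; mean ± SE, n = 3-5.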

| Compound | Activity [1] | Activity [2] | Activity [3] | Activity [4] | IC50 [5] | IC50 [6] |
| --- | --- | --- | --- | --- | --- | --- |
| CCCCCCC(Sc1nc(Cl)cc(Oc2ccc3ncccc3c2)n1)C(=O)O (configuration not stated) | 10.7% | 91.4% | 72.6% | 93.7% | – | – |
| CCCCCCC(Sc1nc(Cl)cc(Nc2cccc(C)c2C)n1)C(=O)OCC (configuration not stated) | 30.5% | 84.9% | – | – | – | – |
| CCOC(=O)CSc1nc(Cl)cc(OCc2ccc3ncccc3c2)n1 | 3.9% | 80% | – | – | – | – |
| CCCCCCC(Sc1nc(Cl)cc(NCc2ccc3ncccc3c2)n1)C(=O)O (configuration not stated) | 26.7% | 87.6% | 51% | 95.6% | 31000 nM | – |
| O=C(O)C(Sc1nc(Cl)cc(Nc2ccc3ncccc3c2)n1)c1ccccc1 (configuration not stated) | 69.1% | inactive | – | – | – | – |
| CCOC(=O)CSc1nc(Cl)cc(Nc2ccc3ncccc3c2)n1 | 12.3% | 86.3% | – | – | – | 2600 nM |
| CCOC(=O)C(C)Sc1nc(Cl)cc(Nc2cccc(C)c2C)n1 (configuration not stated) | 22.8% | inactive | – | – | – | – |
| CCCCC(Sc1nc(Cl)cc(Nc2ccc3ncccc3c2)n1)C(=O)O (configuration not stated) | 50% | inactive | – | – | – | – |
| Cc1cccc(Nc2cc(Cl)nc(SC(C)C(=O)O)n2)c1C (configuration not stated) | inactive | inactive | – | – | – | – |
| CC(Sc1nc(Cl)cc(Nc2ccc3ncccc3c2)n1)C(=O)O (configuration not stated) | inactive | inactive | – | – | – | – |
| Cc1cccc(Nc2cc(Cl)nc(SCC(=O)O)n2)c1C | inactive | inactive | – | – | – | – |
| CCCCC(Sc1nc(Cl)cc(Nc2ccc3ncccc3c2)n1)C(=O)OCC (configuration not stated) | 1.6% | 51.8% | – | – | – | 1100 nM |
| CCOC(=O)CSc1nc(Cl)cc(Nc2cccc3c2CCC3)n1 | 8.9% | 65.2% | – | – | – | 3200 nM |
| CCOC(=O)C(Sc1nc(Cl)cc(Nc2cccc(C)c2C)n1)c1ccccc1 (configuration not stated) | 18.7% | 53.1% | – | – | – | 1800 nM |
| O=C(O)CSc1nc(Cl)cc(Oc2ccc3ncccc3c2)n1 | inactive | inactive | – | – | – | – |
| CCCCCCC(Sc1nc(Cl)cc(Oc2ccc3ncccc3c2)n1)C(=O)OCC (configuration not stated) | 4.5% | 67.4% | 59.2% | 79.1% | – | 1700 nM |
| CCOC(=O)C(Sc1nc(Cl)cc(Nc2ccc3ncccc3c2)n1)c1ccccc1 (configuration not stated) | 3.5% | 52.7% | – | – | – | 1200 nM |
| CCOC(=O)CSc1nc(Cl)cc(Oc2ccc3ncccc3c2)n1 | 77.6% | inactive | – | – | – | – |
| CCOC(=O)CSc1nc(Cl)cc(Nc2cccc(C)c2C)n1 | 77.7% | 76.9% | – | – | – | – |
| CCCCCCC(Sc1nc(Cl)cc(Nc2ccc3ncccc3c2)n1)C(=O)O (configuration not stated) | 20.1% | inactive | 52.7% | 95.4% | 34000 nM | – |
| CC(=O)N(O)C/C=C/c1cccc(Oc2ccccc2)c1 | – | 3.3% | – | 10.8% | – | – |
| CCOC(=O)C(C)Sc1nc(Cl)cc(Nc2ccc3ncccc3c2)n1 (configuration not stated) | 12% | inactive | – | – | – | – |
| CCCCCCC(Sc1nc(Cl)cc(Nc2ccc3ncccc3c2)n1)C(=O)OCC (configuration not stated) | 4% | 27.9% | 43.8% | 68.2% | 19000 nM | 600 nM |
| Cc1cccc(Nc2cc(Cl)nc(SC(C(=O)O)c3ccccc3)n2)c1C (configuration not stated) | inactive | inactive | – | – | – | – |
| CCCCCCC(Sc1nc(Cl)cc(Nc2cccc(C)c2C)n1)C(=O)O (configuration not stated) | 28.9% | 64.3% | – | – | – | 4100 nM |
| CCCCCCC(Sc1nc(Cl)cc(NCc2ccc3ncccc3c2)n1)C(=O)OCC (configuration not stated) | 11.4% | 57.4% | 56% | 70.7% | 37000 nM | 1400 nM |
| O=C(O)CSc1nc(Cl)cc(Nc2cccc3c2CCC3)n1 | 14.5% | 71.1% | – | – | – | 3900 nM |
| O=C(O)CSc1nc(Cl)cc(Nc2ccc3ncccc3c2)n1 | inactive | inactive | – | – | – | – |
